ChEMBL document CHEMBL3232887, “Propargyl-linked antifolates are dual inhibitors of Candida albicans and Candida glabrata” (J Med Chem, 2014)
pIC50: −log10 of the molar value. Values after ≈ are worked out from the molar mass of the structure shown. Active and inactive are the calls of the source. No cut-off for these calls is given here.

Experiments:
Candida albicans [1] = assay: Antifungal activity against Candida albicans NCCLS84 after 24 hrs by XTT assay; assay type: functional; settings: SC5314, 24 h, in the assay text read “SC5314” for “NCCLS84”
[2] = Inhibition of Candida glabrata DHFR using dihydrofolate as substrate preincubated for 5 mins followed by substrate addition in presence of NADPH; parameters: species or system Nakaseomyces glabratus
How it was run: (§1)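 Racemic inhibitor from DMSO stock (<2% DMSO in assay) was preincubated 5 min with enzyme and 100 μM NADPH. NADPH consumption was followed at 340 nm for 1 min at 25 °C, in triplicate.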

[3] = Kinetic solubility of the compound in water after 30 mins by HPLC analysis; assay type: physicochemical; settings: read-out: Kinetic_solubility
Nakaseomyces glabratus = assay: Antifungal activity against Candida glabrata NCCLS84 after 24 hrs by Alamar Blue assay; settings: NCCLS84, 24 h
MCF10 = assay: Cytotoxicity against human MCF10 cells; assay type: cell-based
Dihydrofolate reductase [4] = molecular target: T1, Dihydrofolate reductase (Homo sapiens, UniProt P00374); assay: Inhibition of human DHFR using dihydrofolate as substrate preincubated for 5 mins followed by substrate addition in presence of NADPH; how it was run: as §1
T1 sequence (P00374 whole entry): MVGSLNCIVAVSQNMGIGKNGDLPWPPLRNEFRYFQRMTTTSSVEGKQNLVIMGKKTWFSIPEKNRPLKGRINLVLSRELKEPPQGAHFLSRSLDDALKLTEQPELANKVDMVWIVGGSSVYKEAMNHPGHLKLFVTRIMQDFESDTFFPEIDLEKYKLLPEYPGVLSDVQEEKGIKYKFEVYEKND

Dihydrofolate reductase [5] = molecular target: T2, Dihydrofolate reductase (Candida albicans, UniProt P22906); assay: Inhibition of Candida albicans DHFR using dihydrofolate as substrate preincubated for 5 mins followed by substrate addition in presence of NADPH
T2 sequence (P22906 whole entry): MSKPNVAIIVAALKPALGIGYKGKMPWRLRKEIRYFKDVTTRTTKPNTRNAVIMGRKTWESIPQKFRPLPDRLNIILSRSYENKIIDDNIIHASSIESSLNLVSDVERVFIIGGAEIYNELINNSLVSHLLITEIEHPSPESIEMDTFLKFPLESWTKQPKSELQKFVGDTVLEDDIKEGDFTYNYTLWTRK
How it was run: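 Consumption of NADPH followed at 340 nm for 1 min at 25 °C. Buffer: 20 mM TES pH 7.0, 50 mM KCl, 10 mM 2-mercaptoethanol, 0.5 mM EDTA, 1 mg/mL BSA. Saturating 100 μM NADPH and 100 μM dihydrofolate, limiting enzyme. Racemic inhibitor was added from DMSO stocks at under 2% DMSO final. Triplicate runs.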

[6] = Selectivity ratio of IC50 for human DHFR to IC50 for Candida glabrata DHFR
[7] = Selectivity ratio of IC50 for human DHFR to IC50 for Candida albicans DHFR
Candida albicans [8] = assay: Antifungal activity against Candida albicans after 24 hrs by assay in presence of 0.01% Triton X-100
[9] = Kinetic solubility of the compound in water after 30 mins by HPLC analysis in presence of 0.02% HPMC; assay type: physicochemical; settings: water with 0.02% HPMC; read-out: Kinetic_solubility
Candida albicans [10] = assay: Antifungal activity against Candida albicans after 24 hrs by assay
Candida albicans [11] = assay: Antifungal activity against Candida albicans NCCLS84 at 100 ug/ml after 24 hrs by XTT assay; assay type: functional, organism-based

Row | SMILES | MIC (Candida albicans [1]) [mg/L] | pIC50 [2] | MIC (Nakaseomyces glabratus) [mg/L] | pIC50 (MCF10) | pIC50 (Dihydrofolate reductase [4]) | pIC50 (Dihydrofolate reductase [5]) | other results
1 | COc1cc(-c2ccccc2)cc(C(C)C#Cc2c(C)nc(N)nc2N)c1 (stereo unspecified) | 23 (≈ 64.2 µM) | 8.14 |  |  |  |  | 
2 | CCc1nc(N)nc(N)c1C#CC(C)c1ccc(-c2ccccc2)nc1 (stereo unspecified) | 0.39 (≈ 1.14 µM) | 7.64 | 0.78 (≈ 2.27 µM) | 3.83 |  |  | solubility kinetic at 0.5 h [3]: 0.02 mg/mL (≈ 58.2 µM)
3 | COc1cc(C(C)C#Cc2c(C)nc(N)nc2N)ccc1-c1ccccc1 (stereo unspecified) | 6.25 (≈ 17.4 µM) |  | 0.78 (≈ 2.18 µM) | 4.10 |  |  | 
4 | COc1cc(C(C)C#Cc2c(C)nc(N)nc2N)c(OC)cc1-c1ccccc1 (stereo unspecified) | 3.1 (≈ 7.98 µM) | 8.09 | 1.6 (≈ 4.12 µM) |  | 6.50 | 7.44 | 
5 | CCc1nc(N)nc(N)c1C#CC(C)c1ccc(-c2ccccc2)cc1OC (stereo unspecified) | 6.3 (≈ 16.9 µM) | 7.51 | 1.6 (≈ 4.3 µM) |  | 6.76 | 7.31 | Ratio IC50 [6]: 6; Ratio IC50 [7]: 4
6 | CCc1nc(N)nc(N)c1C#CC(C)c1ccc(-c2ccc(C)cc2)nc1 (stereo unspecified) | 0.39 (≈ 1.09 µM) | 7.57 | 0.2 (≈ 0.56 µM) |  |  |  | solubility kinetic at 0.5 h [3]: 0.015 mg/mL (≈ 42 µM); Activity (Candida albicans [8]): Active
7 | CCc1nc(N)nc(N)c1C#CC(C)c1ccc(-c2ccc(F)cc2)cc1OC (stereo unspecified) | 1.8 (≈ 4.61 µM) |  | 7.5 (≈ 19.2 µM) | 4.22 | 6.83 | 7.37 | 
8 | CCc1nc(N)nc(N)c1C#CC(C)c1ccc(-c2ccccc2)cc1 (stereo unspecified) | 7.5 (≈ 21.9 µM) | 8.22 | 3.1 (≈ 9.05 µM) | 3.30 | 6.76 | 7.64 | 
9 | CCc1nc(N)nc(N)c1C#CC(C)c1ccc(-c2ccc(C#N)cc2)cc1OC (stereo unspecified) |  |  |  | 4.30 |  |  | 
10 | CCc1nc(N)nc(N)c1C#CC(C)c1cnc(-c2ccccc2)nc1 (stereo unspecified) | 0.19 (≈ 0.552 µM) | 7.66 | 0.78 (≈ 2.26 µM) | 3.67 |  |  | solubility kinetic at 0.5 h [3]: 0.06 mg/mL (≈ 174 µM)
11 | CCc1nc(N)nc(N)c1C#CC(C)c1cc(OC)cc(-c2ccncc2)c1 (stereo unspecified) | 25 (≈ 66.9 µM) |  | 1.3 (≈ 3.48 µM) |  |  |  | MIC (Candida albicans [8]): 6.25 mg/L
12 | COc1cc(-c2ccccc2)ccc1C(C)C#Cc1c(C)nc(N)nc1N (stereo unspecified) | 1.6 (≈ 4.46 µM) |  | 0.39 (≈ 1.09 µM) | 4.13 | 6.47 | 7.70 | solubility kinetic at 0.5 h [9]: 0.025 mg/mL
13 | CCc1nc(N)nc(N)c1C#CC(C)c1ccc(-c2ccc(N(C)C)cc2)cc1OC (stereo unspecified) |  |  |  |  |  |  | MIC (Candida albicans [10]): inactive
14 | CCc1nc(N)nc(N)c1C#CC(C)c1ccc(-c2ccncc2)cc1OC (stereo unspecified) | 25 (≈ 66.9 µM) | 7.72 | 0.78 (≈ 2.09 µM) | 3.67 | 6.90 | 7.48 | 
15 | CCc1nc(N)nc(N)c1C#CC(C)c1ccc(-c2ccc(OC(N)=O)cc2)cc1OC (stereo unspecified) |  |  |  |  |  |  | MIC (Candida albicans [10]): inactive
16 | CCc1nc(N)nc(N)c1C#CC(C)c1ccc(-c2ccc(C(=O)OC)cc2)cc1OC (stereo unspecified) |  |  |  | 4.02 |  |  | 
17 | CCc1nc(N)nc(N)c1C#CC(C)c1ccc(-c2ccc(C)cc2)cc1OC (stereo unspecified) | 3.1 (≈ 8.02 µM) | 7.66 | 1.6 (≈ 4.14 µM) |  | 6.68 | 7.32 | Ratio IC50 [6]: 9; Ratio IC50 [7]: 4
18 | CCc1nc(N)nc(N)c1C#CC(C)c1ccc(-c2ccc(O)cc2)cc1OC (stereo unspecified) |  |  |  | 3.83 |  |  | Activity (Candida albicans [11]): inactive
